According to publication PMC10617274 (Therapeutic Advances in Infectious Disease, 2023):

How the values were obtained:
[1] = Cytotoxicity in mouse peritoneal macrophages; type: cell-based, BALB/c mice; details: BALB/c, Macrophages CC50 + SD, resazurin
Outline: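 Peritoneal lavage cells from BALB/c mice, in RPMI + 10% heat-inactivated FBS, seeded at 3 × 10⁵ macrophages/mL, left to adhere 2 h at 33°C, 5% CO₂; non-adherent cells washed off with PBS. Test compound from 650 µM top, 8 serial 1:2.5 dilutions, quadruplicate, 48 h. Then 3 mM resazurin (stock), fluorescence after 4 h; CC50 by non-linear curve fit; at least three independent trials.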

[2] = tested on: L. amazonensis promastigotes; test: Susceptibility assay in promastigotes; type: cell-based, Leishmania amazonensis (MHOM/BR/77/LTB0016 strain); details: Leishmania amazonensis, 72 h, read-out: Promastigotes IC50 + SD

Q: With C[C@@H]1[C@H](O)[C@@H](C)/C=C/C=C/C=C/C=C/C=C/C=C/C=C/[C@H](O[C@@H]2O[C@H](C)[C@@H](O)[C@H](N)[C@@H]2O)C[C@@H]2O[C@](O)(C[C@@H](O)C[C@@H](O)[C@H](O)CC[C@@H](O)C[C@@H](O)CC(=O)O[C@H]1C)C[C@H](O)[C@H]2C(=O)O [Amphotericin B] as the compound, how does the CC50 at 48 h [1] read?
A: Its CC50 at 48 h is 5.8 ± 0.5 µM.

Q: What about the IC50 [2] of the same compound?
A: The IC50 was 30 ± 14 nM.
